Compound activity deposited in PubChem BioAssay by several laboratories.
The list is not random: actives were taken first. Their share in the collection is about 5.8%.
14-3-3 Bad inh: disrupts binding of bovine 14-3-3 zeta to phospho-Bad peptide; P63103; TR-FRET 14-3-3zeta/Dy647-pBad peptide displacement, 1 h; inhibition, % at 21.7 µM; 0.71% of 220,000 active; AID 781;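 active = inhibition above about 70%, limit read from the data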;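 note: 0% = full 14-3-3 plus peptide FRET controls and 100% = background without 14-3-3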
RBBP9 inh: blocks human serine hydrolase RBBP9 | O75884 | inhibition, % at 7.94 µM | AID 1515 | 0.2% of 220,000 active | recombinant RBBP9, FP-Rh probe fluorescence polarization;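 active = inhibition above the campaign mean of all tested compounds plus 3 SD, cut at about 14% in these data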;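 note: plate controls were DMSO wells with RBBP9 for no effect and wells lacking RBBP9 protein for full effect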
Target sequence (O75884 whole entry, looked up): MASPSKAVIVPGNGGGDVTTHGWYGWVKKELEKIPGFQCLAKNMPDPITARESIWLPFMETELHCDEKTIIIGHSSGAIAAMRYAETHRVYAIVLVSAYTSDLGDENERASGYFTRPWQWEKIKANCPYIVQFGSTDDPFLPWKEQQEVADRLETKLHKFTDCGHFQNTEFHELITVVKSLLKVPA
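System: RBBP9 protein / Quantity: 2.5 µM RBBP9 dispensing solution, before mixing / Also added: Serine-hydrolase probe FP-Rh, 375 nM pre-mixing / Dosing: 7.94 µM single dose, 0.794% DMSO / Timing: enzyme-compound preincubation 30 min, then probe labeling 45 min, 25 °C / Signal: FP readout at 525/598 nm / Controls: DMSO-treated enzyme wells and wells lacking RBBP9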
NCF1 inh: inhibitors of human p47phox binding. P14598. p47phox/p22phox peptide binding, fluorescence polarization, 2 h. inhibition, % at 24.7 µM. 0.53% of 220,000 active. AID 1274;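 active = inhibition above about 30%, limit read from the data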;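 note: 0% = p47phox with labelled peptide and 100% = labelled peptide alone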
Target sequence (P14598 whole entry, looked up): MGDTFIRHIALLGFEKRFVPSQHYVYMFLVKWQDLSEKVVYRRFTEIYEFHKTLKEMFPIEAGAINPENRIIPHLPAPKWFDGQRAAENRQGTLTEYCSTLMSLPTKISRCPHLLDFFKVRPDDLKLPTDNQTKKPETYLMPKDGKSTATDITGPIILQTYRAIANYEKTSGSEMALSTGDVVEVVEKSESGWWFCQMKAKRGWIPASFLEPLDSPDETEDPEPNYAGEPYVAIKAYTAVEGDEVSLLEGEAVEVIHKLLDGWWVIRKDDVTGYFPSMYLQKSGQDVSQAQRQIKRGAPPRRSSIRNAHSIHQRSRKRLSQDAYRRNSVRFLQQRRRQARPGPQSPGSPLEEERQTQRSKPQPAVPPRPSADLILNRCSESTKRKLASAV
Cl transport mod: KCC2 (human) Cl- transport modulation. B-score of Tl+ flux slope (higher = more flux/activation; lower = inhibition) at 10 µM. 2.2% of 190,000 active. KCC2 cells, thallium flux FluoZin-2 fluorescence. Q9H2X9. AID 1456;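 active = thallium flux slope and its plate-corrected score both differing from the plate sample mean at a set confidence after two filtering rounds, in either direction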;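 note: slope of fluorescence scaled to starting intensity during 10 to 20 s after thallium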
WT yeast gro inh: growth inhibition of WT yeast, mitochondrial fusion screen; mitochondrial fusion phenotypic screen, WT strain; inhibition, % at 10 µM; 2.1% of 190,000 active; AID 1362; in the data active = inhibition above about 58%; tested in S. cerevisiae
ROMK mod: modulates human ROMK potassium channel activity; P48048; Tet-inducible ROMK, thallium flux fluorescence; actives lie on both sides; B-score at 10 µM; 2% of 130,000 active;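 active = signal ratio slope over the read window, or its plate-corrected B-score, at least 3 SD from the plate mean, either direction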;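 note: B-score of the F/F0 ratio slope over 7 to 12 s after thallium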
Starred values were filed as active, the others as inactive; [ ] = another dose, or the depositor's remark.

Results for O=C(c1ccc(OC2CCN(Cc3ccccn3)CC2)cc1)N1CCCCO1 ?
14-3-3 Bad inh: -5; RBBP9 inh: -2; NCF1 inh: -3; Cl transport mod: -0.25; WT yeast gro inh: 0; ROMK mod: 1.1

How did COc1ccc(Sc2cc(C(F)(F)F)nc(-c3ccccn3)n2)cc1 do in these assays?
14-3-3 Bad inh: 8; RBBP9 inh: 0; NCF1 inh: 0; Cl transport mod: -0.00076; WT yeast gro inh: 62*

Results for Cc1nc(C(=O)N/N=C/c2[nH]ncc2Br)cs1 ?
14-3-3 Bad inh: -6; RBBP9 inh: -3; NCF1 inh: -1; Cl transport mod: -1.9

How did COCCn1nnnc1CN1CCN2CCCC2C1 (centres undefined) do in these assays?
14-3-3 Bad inh: 86*; RBBP9 inh: -6; NCF1 inh: 19; WT yeast gro inh: 3; ROMK mod: 0.36

Results for COC(=O)CN1C(c2ccc(Cl)cc2)=Nc2ccc(Cl)cc2C1c1ccccc1 (centres undefined) ?
14-3-3 Bad inh: 0; RBBP9 inh: -4; NCF1 inh: -5; Cl transport mod: -1.9; WT yeast gro inh: 82*

How did CC1CCN(c2nc(CN3CCCCC3)nc3scc(-c4ccccc4)c23)CC1 do in these assays?
14-3-3 Bad inh: -11; RBBP9 inh: 4; NCF1 inh: -21; Cl transport mod: 1.3; WT yeast gro inh: 68*

Results for CCN(CC)S(=O)(=O)c1ccc(C(=O)Nc2nnc(-c3ccco3)o2)cc1 ?
14-3-3 Bad inh: -25; RBBP9 inh: -6; NCF1 inh: -5; Cl transport mod: 0.012; WT yeast gro inh: 2; ROMK mod: -0.25

Results for Oc1oc(-c2cccc3ccccc23)nc1/C=N/c1nccs1 ?
14-3-3 Bad inh: 5; RBBP9 inh: -11; NCF1 inh: -28; Cl transport mod: 24*; WT yeast gro inh: 10

What do the screens show for `CC(=O)Nc1ccc(S(=O)(=O)N2CCN(Cc3ccccn3)CC2)cc1`?
14-3-3 Bad inh: 71*; RBBP9 inh: 3; NCF1 inh: -5; WT yeast gro inh: -8; ROMK mod: 0.39

How did O=C(N1CCN(c2ccccc2F)CC1)C1(c2cccs2)CCOCC1 do in these assays?
14-3-3 Bad inh: 16; RBBP9 inh: 3; NCF1 inh: 1; Cl transport mod: -0.041; WT yeast gro inh: -29

What do the screens show for `Cc1cccc2sc(NNC(=O)c3cc(-c4cccs4)nc4ccccc34)nc12`?
14-3-3 Bad inh: -11; RBBP9 inh: -6; NCF1 inh: 4; Cl transport mod: -0.017; WT yeast gro inh: 59*; ROMK mod: -1.2

How did Nc1ncnc2c1cnn2C1CCCCC1 do in these assays?
14-3-3 Bad inh: -6; RBBP9 inh: 0; NCF1 inh: -24; Cl transport mod: 0.6

What do the screens show for `Cc1cccc(Nc2ncnc3ccccc23)c1`?
14-3-3 Bad inh: 73*; RBBP9 inh: -7; NCF1 inh: -7; WT yeast gro inh: -22; ROMK mod: -0.65

How did O=C(O)c1cc2cc(Cl)cc(Cl)c2oc1=O do in these assays?
14-3-3 Bad inh: 83*; RBBP9 inh: 0; NCF1 inh: -5; Cl transport mod: 0.21; WT yeast gro inh: -6; ROMK mod: -0.44

Results for Cc1ccc(-n2[nH]c(C)c(C=Nc3ccc4[nH]c(=O)[nH]c4c3)c2=O)cc1 ?
14-3-3 Bad inh: 22; RBBP9 inh: 5; NCF1 inh: -7; Cl transport mod: -0.59; WT yeast gro inh: 6

What do the screens show for `CCOc1ccc(C(=O)NCCCN(CC)CC)cc1`?
14-3-3 Bad inh: 22; RBBP9 inh: -8; NCF1 inh: 7; Cl transport mod: 0.99; WT yeast gro inh: -15; ROMK mod: -0.11

How did Cn1cc(S(=O)(=O)Nc2ccc3c(c2)OCCO3)cn1 do in these assays?
14-3-3 Bad inh: 89*; RBBP9 inh: -7; NCF1 inh: -9; Cl transport mod: 0.93; WT yeast gro inh: -1; ROMK mod: 0.35

Results for Cc1nc2c(=O)n(C)c(=O)n(C)c2nc1Cl ?
14-3-3 Bad inh: 1; RBBP9 inh: -9; NCF1 inh: -2; Cl transport mod: -1.1; WT yeast gro inh: 58*

Results for Cc1nc2ccc(S(=O)(=O)NC(C(=O)NCc3ccco3)C(C)C)cc2s1 (centres undefined) ?
14-3-3 Bad inh: 1; RBBP9 inh: -1; NCF1 inh: 121*; Cl transport mod: -0.0026; WT yeast gro inh: 4

Results for COc1cc(CO)c(Br)cc1OCC(N)=O ?
14-3-3 Bad inh: 82*; RBBP9 inh: -2; NCF1 inh: -3; Cl transport mod: 0.32; WT yeast gro inh: 7; ROMK mod: 0.6

How did Cc1cc(=O)oc2cc(OCC(=O)NCc3ccccn3)ccc12 do in these assays?
14-3-3 Bad inh: 7; RBBP9 inh: -2; NCF1 inh: 15; Cl transport mod: 0.56; WT yeast gro inh: 0

How did CCCCOc1ccc(C(=O)N/N=C/c2ccc(OCCN3CCCCC3)c(OC)c2)cc1 do in these assays?
14-3-3 Bad inh: -25; RBBP9 inh: -10; NCF1 inh: 0; Cl transport mod: -1.1; WT yeast gro inh: 15

Results for COc1ccccc1NC(=O)Nc1cccnc1 ?
14-3-3 Bad inh: -4; RBBP9 inh: -2; NCF1 inh: -6; Cl transport mod: 1.2; WT yeast gro inh: -9; ROMK mod: -0.91

What do the screens show for `Cc1ccc(S(=O)(=O)Nc2ccc(C(OC(=O)c3ccccc3[N+](=O)[O-])(C(F)(F)F)C(F)(F)F)cc2)cc1`?
14-3-3 Bad inh: -2; RBBP9 inh: -8; NCF1 inh: -16; Cl transport mod: 0.063; WT yeast gro inh: 86*

Results for O=C(CN1CCOCC1)Nc1ccc(Oc2ccccc2)cc1 ?
14-3-3 Bad inh: -4; RBBP9 inh: -5; NCF1 inh: -20; Cl transport mod: 1.7; WT yeast gro inh: 3; ROMK mod: 1.1

What do the screens show for `CCn1cc(C(=O)OCC(=O)c2ccccc2)c(=O)c2ccc(C)nc21`?
14-3-3 Bad inh: 42; RBBP9 inh: -7; NCF1 inh: -7; Cl transport mod: -1.1; WT yeast gro inh: -7; ROMK mod: -0.016

What do the screens show for `O=C(NNC1=Nc2ccccc2SC1)c1ccc(F)cc1`?
14-3-3 Bad inh: -7; RBBP9 inh: -7; NCF1 inh: -6; Cl transport mod: 1.1

How did COc1ccc(OCC(=O)Nc2ccc(N3CCCCC3)cc2)cc1 do in these assays?
14-3-3 Bad inh: -11; RBBP9 inh: 1; NCF1 inh: 2; Cl transport mod: 0.51; WT yeast gro inh: -6; ROMK mod: -0.26

Results for C[n+]1c2n(c3ccccc31)N=C(c1ccc(-c3ccccc3)cc1)CS2 ?
14-3-3 Bad inh: -2; RBBP9 inh: -6; NCF1 inh: 10; Cl transport mod: -0.7; WT yeast gro inh: 87*; ROMK mod: -0.83
